Measured values as given in ChEMBL document CHEMBL3351896, “Small Molecule that Reverses Dexamethasone Resistance in T-cell Acute Lymphoblastic Leukemia (T-ALL)” (ACS Med Chem Lett, 2014).
Calls of active or inactive are those of the source.

Key:
CUTLL1 [1] = test: Induction of PARP1 cleavage in human CUTLL1 cells at 25 uM after 24 hrs by western blotting method; format: functional, cell-based
Outline: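 CUTLL1 cells exposed 24 h to compound (25 μM) alone, with 1 μM dexamethasone, or with dexamethasone plus 1 μM RU486. Apoptosis read as cleaved PARP by Western blot, quantified as fold change.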

CUTLL1 [2] = test: Growth inhibition of human CUTLL1 cells at 50 uM in presence of camptothecin after 48 hrs by alamar blue assay; format: functional, cell-based
CUTLL1 [3] = test: Growth inhibition of human CUTLL1 cells at 50 uM in presence of etoposide after 48 hrs by alamar blue assay; format: functional, cell-based
CUTLL1 [4] = test: Growth inhibition of human CUTLL1 cells at 50 uM in presence of taxol after 48 hrs by alamar blue assay; format: functional, cell-based
[5] = target: T1, Gamma-secretase (Homo sapiens) (UniProt Q96BI3+Q9NZ42+Q8WW43+P49768+Q92542+P49810); test: Inhibition of gamma secretase in human CUTLL1 cells assessed as effect on NOTCH cleavage level at 25 uM after 24 hrs by Western blotting; format: cell-based
Outline: (§1)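 Western blot of intracellular NOTCH (ICN) in CUTLL1 cells after 24 h exposure to compound alone or with 1 μM dexamethasone. The γ-secretase inhibitor Compound E (100 nM) plus dexamethasone was the reference treatment.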

[6] = target: T1, Gamma-secretase (Homo sapiens); test: Inhibition of gamma secretase in human CUTLL1 cells assessed as effect on NOTCH cleavage level at 25 uM in presence of 1 uM dexamethasone after 24 hrs by Western blotting; format: cell-based; outline: as §1
CUTLL1 [7] = test: Potentiation of dexamethasone-induced cytotoxicity against human CUTLL1 cells with low GR expression levels at 50 uM after 48 hrs by alamar blue assay; format: functional, cell-based
Outline: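 Human CUTLL1 T-ALL cells engineered to express high (overexpressed) or low (knockdown) glucocorticoid receptor levels. Exposed to compound alone or with 1 μM dexamethasone. Alamar blue growth inhibition read after 48 h.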

CUTLL1 [8] = test: Increase in GR expression in human CUTLL1 cells at < 25 uM after 24 hrs by RT-qPCR method; format: functional, cell-based
CUTLL1 [9] = test: Increase in GR expression in human CUTLL1 cells at 50 uM after 6 hrs by Western blotting method; format: functional, cell-based
Outline: (§2)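 CUTLL1 cells exposed to compound (25 or 50 μM) alone, with 1 μM dexamethasone, or with dexamethasone plus 1 μM RU486, for 6 or 24 h. GR measured as protein by Western blot and as transcript by RT-qPCR.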

CUTLL1 [10] = test: Increase in GR expression in human CUTLL1 cells at 50 uM after 6 hrs by RT-qPCR method; format: functional, cell-based; outline: as §2
CUTLL1 [11] = test: Effect on DDIT4 gene expression in human CUTLL1 cells in presence of 1 uM dexamethasone at 30 uM after 24 hrs by microarray method; format: functional, cell-based
Outline: (§3)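 CUTLL1 T-ALL cells exposed 24 h to vehicle (DMSO), dexamethasone alone (1 μM), test agent alone (30 μM), or dexamethasone (1 μM) plus test agent (30 μM), in triplicate. Expression profiled by microarray. Leading-edge genes from GSEA were compared between the dexamethasone-plus-agent and dexamethasone-alone groups, using glucocorticoid-regulated gene sets from ALL patients on glucocorticoid therapy.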

CUTLL1 [12] = test: Effect on SPC25 gene expression in human CUTLL1 cells in presence of 1 uM dexamethasone at 30 uM after 24 hrs by microarray method; format: functional, cell-based
Outline: (§4)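 Human CUTLL1 T-ALL cells exposed for 24 h to vehicle (DMSO), dexamethasone alone (1 μM), test compound alone (30 μM), or dexamethasone 1 μM plus compound 30 μM, each in triplicate. Expression profiled by microarray. Glucocorticoid-regulated gene sets from ALL patients on glucocorticoid therapy scored by GSEA. Leading-edge genes compared between the combination and dexamethasone alone.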

CUTLL1 [13] = test: Effect on RPS14 gene expression in human CUTLL1 cells in presence of 1 uM dexamethasone at 30 uM after 24 hrs by microarray method; format: functional, cell-based; outline: as §4
CUTLL1 [14] = test: Effect on SMC2 gene expression in human CUTLL1 cells in presence of 1 uM dexamethasone at 30 uM after 24 hrs by microarray method; format: functional, cell-based; outline: as §4
CUTLL1 [15] = test: Effect on CHEK1 gene expression in human CUTLL1 cells in presence of 1 uM dexamethasone at 30 uM after 24 hrs by microarray method; format: functional, cell-based; outline: as §3
CUTLL1 [16] = test: Effect on BCCIP gene expression in human CUTLL1 cells in presence of 1 uM dexamethasone at 30 uM after 24 hrs by microarray method; format: functional, cell-based; outline: as §3
CUTLL1 [17] = test: Effect on PCNA gene expression in human CUTLL1 cells in presence of 1 uM dexamethasone at 30 uM after 24 hrs by microarray method; format: functional, cell-based; outline: as §4
CUTLL1 [18] = test: Effect on ZWINT gene expression in human CUTLL1 cells in presence of 1 uM dexamethasone at 30 uM after 24 hrs by microarray method; format: functional, cell-based; outline: as §4
CUTLL1 [19] = test: Effect on NHP2 gene expression in human CUTLL1 cells in presence of 1 uM dexamethasone at 30 uM after 24 hrs by microarray method; format: functional, cell-based; outline: as §3
CUTLL1 [20] = test: Effect on ALYREF gene expression in human CUTLL1 cells in presence of 1 uM dexamethasone at 30 uM after 24 hrs by microarray method; format: functional, cell-based; outline: as §3
CUTLL1 [21] = test: Effect on MCM4 gene expression in human CUTLL1 cells in presence of 1 uM dexamethasone at 30 uM after 24 hrs by microarray method; format: functional, cell-based; outline: as §3
CUTLL1 [22] = test: Effect on SMAP2 gene expression in human CUTLL1 cells in absence of 1 uM dexamethasone at 30 uM after 24 hrs by microarray method; format: functional, cell-based; outline: as §4
CUTLL1 [23] = test: Effect on MCM10 gene expression in human CUTLL1 cells in absence of 1 uM dexamethasone at 30 uM after 24 hrs by microarray method; format: functional, cell-based; outline: as §3
CUTLL1 [24] = test: Effect on PCNA gene expression in human CUTLL1 cells in absence of 1 uM dexamethasone at 30 uM after 24 hrs by microarray method; format: functional, cell-based; outline: as §3
CUTLL1 [25] = test: Effect on TIPIN gene expression in human CUTLL1 cells in absence of 1 uM dexamethasone at 30 uM after 24 hrs by microarray method; format: functional, cell-based; outline: as §4
CUTLL1 [26] = test: Effect on RUVBL1 gene expression in human CUTLL1 cells in absence of 1 uM dexamethasone at 30 uM after 24 hrs by microarray method; format: functional, cell-based; outline: as §4
CUTLL1 [27] = test: Effect on CDC25A gene expression in human CUTLL1 cells in absence of 1 uM dexamethasone at 30 uM after 24 hrs by microarray method; format: functional, cell-based; outline: as §3
CUTLL1 [28] = test: Effect on RANBP1 gene expression in human CUTLL1 cells in absence of 1 uM dexamethasone at 30 uM after 24 hrs by microarray method; format: functional, cell-based; outline: as §4
CUTLL1 [29] = test: Effect on E2F7 gene expression in human CUTLL1 cells in absence of 1 uM dexamethasone at 30 uM after 24 hrs by microarray method; format: functional, cell-based; outline: as §3
CUTLL1 [30] = test: Effect on NME1 gene expression in human CUTLL1 cells in absence of 1 uM dexamethasone at 30 uM after 24 hrs by microarray method; format: functional, cell-based; outline: as §3
CUTLL1 [31] = test: Effect on ALYREF gene expression in human CUTLL1 cells in absence of 1 uM dexamethasone at 30 uM after 24 hrs by microarray method; format: functional, cell-based; outline: as §3
CUTLL1 [32] = test: Effect on TK1 gene expression in human CUTLL1 cells in absence of 1 uM dexamethasone at 30 uM after 24 hrs by microarray method; format: functional, cell-based; outline: as §4

Nc1ncc(-c2ccncc2)c(C2CC2)n1
inactive: Activity (CUTLL1 [1]) | growth inhibition (GI) (CUTLL1 [2]) | growth inhibition (GI) (CUTLL1 [3]) | growth inhibition (GI) (CUTLL1 [4]) | inhibition [5] | inhibition [6] | Activity (CUTLL1 [8]) | Activity (CUTLL1 [10]) | Activity (CUTLL1 [22]) | Activity (CUTLL1 [23]) | Activity (CUTLL1 [24]) | Activity (CUTLL1 [25]) | Activity (CUTLL1 [26]) | Activity (CUTLL1 [27]) | Activity (CUTLL1 [28]) | Activity (CUTLL1 [29]) | Activity (CUTLL1 [30]) | Activity (CUTLL1 [31]) | Activity (CUTLL1 [32])
active: Activity (CUTLL1 [7]) | Activity (CUTLL1 [9]) | Activity (CUTLL1 [11]) | Activity (CUTLL1 [12]) | Activity (CUTLL1 [13]) | Activity (CUTLL1 [14]) | Activity (CUTLL1 [15]) | Activity (CUTLL1 [16]) | Activity (CUTLL1 [17]) | Activity (CUTLL1 [18]) | Activity (CUTLL1 [19]) | Activity (CUTLL1 [20]) | Activity (CUTLL1 [21])
